Sampled rows, rich in hits. Any-hit rate of the full collection: about 4%.
UPR CHOP act: apoptotic UPR (CHOP) activation; CHO-CHOP luciferase reporter, luminescence; percent of tunicamycin response over DMSO baseline; activation, % at 10 µM; actives 0.34% (n = 330,000); AID 449763;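 active = at 10 µM dose, activation of 40% or more, normalized to positive control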
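Assay system: CHO cells with stable CHOP pathway luciferase reporter; Buffer or medium: F12 plus 10% serum; Times: 16-18 h cell attachment, then 6 h compound exposure, 37 °C; Signal: luciferase luminescence; Read-out basis: percent activation relative to tunicamycin control; Control set: tunicamycin high control, DMSO low control.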
UPR XBP1 act: activators of adaptive arm of unfolded protein response (XBP1) | CHO-XBP1 luciferase reporter, IRE1-XBP1 UPR activation, luminescence; percent of tunicamycin response, DMSO as zero | activation, % at 20 µM | actives 0.33% (n = 330,000) | AID 463104;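 active = versus positive control, 20 µM dose yields 30% or more activation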
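Material: CHO cell line with stable XBP1 luciferase reporter; schedule: 16-18 h cell attachment at 37 °C, then 6 h compound exposure; signal: glow luminescence from Steady-Glo reagent; medium: serum-containing F12 medium, 10% FBS; benchmarks: tunicamycin 10 µg/mL and vehicle-only wells; read-out: percent activation relative to tunicamycin reference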
Mdm2-MdmX inh: human Mdm2/MdmX binding inhibition. O15151+Q00987. SaOS-2 split-luciferase Mdm2/MdmX complementation, luminescence. inhibition, % at 8 µM. actives 3% (n = 330,000). AID 485346;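 active = inhibition of at least 50% at 8 µM in the primary screen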
ABHD5-PLIN5 inh: ABHD5-PLIN5 protein interaction inhibition | Q00G26+Q8WTS1 | inhibition, % at 4 µM | actives 0.78% (n = 360,000) | AID 602281 | Split G. princeps luciferase complementation, luminescence, 4 h;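 active = inhibition above the mean inhibition across every tested compound plus 3 SD, cut at about 22% in these data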
Exocytosis inh: lytic granule exocytosis inhibition. AID 651702. TALL-104 LAMP-1 surface exposure, flow cytometry; cells stimulated with thapsigargin and PMA. actives 0.66% (n = 360,000). inhibition, % at 10 µM;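 active = inhibition above about 55%, limit read from the data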
Of the large screens only hits and unclear results are named; the others gave an inactive call.

O=C(CCN1C(=O)/C(=C/c2ccccc2Cl)SC1=S)N1CCOCC1	none
CC1CCN(C(=O)C2CCC(CNS(=O)(=O)c3cccc4cccnc34)CC2)CC1 (centres undefined)	none
O=C(c1cc2ccccc2o1)N(Cc1ccco1)Cc1cccs1	none
Cc1cc(C(=O)COC(=O)c2csc3c2CCCC3)c(C)n1C	none
CCOC(=O)/C=C/C(=O)Nc1cc(S(=O)(=O)Nc2ccc(OC)cc2)ccc1N1CCOCC1	ABHD5-PLIN5 inh 22
CCCN(CCC)C(=O)Cc1coc2ccc3ccccc3c12	none
Cc1ccc(CNC(=O)c2cc3c(=O)n4ccccc4nc3n(Cc3ccco3)c2=N)cc1	ABHD5-PLIN5 inh 30
COc1ccc(CCNC(=O)c2ccc3nc(-c4ccco4)c(-c4ccco4)nc3c2)cc1OC	ABHD5-PLIN5 inh 34
Cc1oc(=O)c(NC(=O)c2ccccc2)cc1C(=O)c1ccccc1	ABHD5-PLIN5 inh 23, Exocytosis inh 75
N=C1S/C(=C\c2ccc(-c3cccc(Cl)c3)o2)C(=O)N1c1nccs1	Exocytosis inh 73 (no result: UPR CHOP act, UPR XBP1 act, Mdm2-MdmX inh)
COc1cc(OC)c2c(-c3cccc(-c4cccc(C)c4)c3)cc(=O)oc2c1	none
CC1(C)Nc2cccc3cccc(c23)N1	Exocytosis inh 63 (no result: UPR CHOP act, UPR XBP1 act, Mdm2-MdmX inh)
O=C(CN1CCCN(S(=O)(=O)c2ccc(Br)s2)CC1)Nc1ccc(Cl)cc1	ABHD5-PLIN5 inh 50
Cc1ccc(/C=C/C(=O)Nc2ccc([N+](=O)[O-])cc2)o1	ABHD5-PLIN5 inh 29
CN(c1ccc(OCC(=O)OCC(=O)c2c(N)n(C)c(=O)n(C)c2=O)cc1)S(=O)(=O)c1ccc2ccccc2c1	Exocytosis inh 69
Cc1ccc2nc(SCC(=O)O)nc(C)c2c1	ABHD5-PLIN5 inh 22
O=C(Nc1ccccn1)C1CCN(S(=O)(=O)c2ccc3c(c2)OCCCO3)CC1	none
O=C(CCc1ccc(O)cc1)c1c(O)cc(O)cc1O	none
COc1ccc(C)cc1NC(=O)c1cc2ccccc2o1	none
O=C(NCc1ccncc1)/C(=C\c1ccc(F)cc1)NC(=O)c1ccccc1	none
O=C1OC(c2ccc(Cl)cc2)/C(=C(/O)c2ccccc2)C1=O (centres undefined)	ABHD5-PLIN5 inh 23
COc1ccc(NC(=O)NCCCN2CCC(Cc3ccccc3)CC2)cc1	none
CN(C)CCCN(C(=O)COc1ccc(Cl)cc1)c1nc2cc3c(cc2s1)OCCO3	none
CCN1C(=O)/C(=C/c2ccc(C)o2)N(C)C1=S	Exocytosis inh 58
CC(=O)Nc1cccc(NC(=O)CSc2ncc(C(=O)Nc3ccccc3)c(=O)n2C)c1	UPR CHOP act 202
CCc1ccc2c(c1)Sc1ccccc1CC2N1CCN(C)CC1 (centres undefined)	Exocytosis inh 58
Cc1cc(C)nc(/N=c2/ssnc2Cl)c1	Exocytosis inh 82
COc1ccc(S(=O)(=O)Oc2ccc3cccc(N)c3c2)cc1	none
Cc1ccc(C(O)P(=O)(OCCC(C)C)c2ccc(N(C)C)cc2)cc1 (centres undefined)	Exocytosis inh 60
Cc1cc(-c2csc(N)n2)c(C)n1Cc1ccco1	ABHD5-PLIN5 inh 23
O=C(CSc1nnc(CNc2ccc(F)cc2)n1Cc1ccco1)NC1CC1	ABHD5-PLIN5 inh 22
CC1CCCC(C)N1C(=O)COc1ccc(-c2nnco2)cc1 (centres undefined)	none
CN(C)S(=O)(=O)c1cccc(NC(=S)N/N=C/c2cccc(O)c2)c1	none
Nc1ccccc1SCC(=O)Nc1nc(-c2ccccc2)cs1	none
CCC(=O)c1ccc(O)c(OC)c1	none
CC1CCCN(C(=S)SCC(=O)c2cc(Br)cc(Br)c2O)C1 (centres undefined)	none
COc1ccc2o/c(=N\O)c(C(=O)Nc3ccccc3OC)cc2c1	Exocytosis inh 64
Oc1ccc(Br)cc1/C=N/Nc1nc(N2CCCCC2)nc(N2CCOCC2)n1	none (no result: ABHD5-PLIN5 inh, Exocytosis inh)
COc1cccc2[nH]c3c(N4CCCCC4)ncnc3c12	Exocytosis inh 69
CC1Oc2ccccc2C=C1/C=N/NC(=O)c1ccccc1O (centres undefined)	none

Assay outcomes from PubChem.
